In ChEMBL document CHEMBL1145813, “Synthesis and evaluation of 11C-labeled 6-substituted 2-arylbenzothiazoles as amyloid imaging agents” (J Med Chem, 2003):

Experiments:
[1] = Percent injected dose per gram of compound to Swiss-Webster mice brain was measured after 2 min of intravenous injection; type: functional, Mus musculus
In short: (§1)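 Female Swiss-Webster mice (23–35 g) received 0.37–3.7 MBq of high specific activity (>7.4 GBq/μmol) 11C-labeled derivative by lateral tail vein, in ≤0.10 mL of 93% isotonic saline/7% ethanol. Mice were killed at 2 or 30 min, and whole brain minus cerebellum was gamma-counted and decay-corrected against injectate standards. %ID/g was multiplied by body weight (kg). The 2 min/30 min ratio was taken from these values.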

[2] = Ratio of percent injected dose per gram of compound to Swiss-Webster mice brain after 2 min and 30 min of intravenous injection; type: functional; in short: as §1
[3] = Apparent lipophilicity was determined
[4] = Percent injected dose per gram of compound to Swiss-Webster mice brain was measured after 30 min of intravenous injection; type: functional, Mus musculus; in short: as §1
[5] = molecular target: Amyloid-beta precursor protein (Homo sapiens, UniProt P05067); experiment: Binding affinity for Amyloid beta 1-40 aggregates in competition with [N-methyl-3H] BTA-1.
Sequence of Amyloid-beta precursor protein (P05067 whole entry): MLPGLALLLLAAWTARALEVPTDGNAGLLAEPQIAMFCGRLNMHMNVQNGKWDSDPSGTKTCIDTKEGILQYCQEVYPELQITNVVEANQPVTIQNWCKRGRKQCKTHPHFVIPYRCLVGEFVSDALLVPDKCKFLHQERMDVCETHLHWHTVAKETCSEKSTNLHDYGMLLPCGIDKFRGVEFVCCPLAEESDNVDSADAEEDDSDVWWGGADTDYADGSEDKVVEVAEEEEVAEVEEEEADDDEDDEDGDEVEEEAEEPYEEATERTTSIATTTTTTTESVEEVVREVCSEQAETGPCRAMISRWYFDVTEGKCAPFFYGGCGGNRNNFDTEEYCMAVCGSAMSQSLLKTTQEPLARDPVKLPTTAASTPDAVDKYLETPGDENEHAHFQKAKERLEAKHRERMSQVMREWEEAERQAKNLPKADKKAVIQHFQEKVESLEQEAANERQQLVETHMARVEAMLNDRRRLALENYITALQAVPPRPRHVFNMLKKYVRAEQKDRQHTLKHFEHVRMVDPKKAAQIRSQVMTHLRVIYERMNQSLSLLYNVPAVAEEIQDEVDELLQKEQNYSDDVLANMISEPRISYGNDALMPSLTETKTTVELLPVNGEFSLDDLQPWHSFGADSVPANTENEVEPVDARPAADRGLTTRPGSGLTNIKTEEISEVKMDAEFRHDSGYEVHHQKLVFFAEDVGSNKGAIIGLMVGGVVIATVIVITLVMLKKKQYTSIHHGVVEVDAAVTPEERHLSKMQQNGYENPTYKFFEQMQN

SMILES	chromatographic logD [3]	Ki [5]	ID [1]	Ratio [2]	ID [4]
Cc1ccc2nc(-c3ccc(N(C)C)cc3)sc2c1	3.8	64 nM	0.078%	0.52	0.15%
CNc1ccc(-c2nc3ccc(C)cc3s2)cc1	3.1	–	0.22%	–	0.083%
CN(C)c1ccc(-c2nc3ccc(Br)cc3s2)cc1	4.4	2.9 nM	0.054%	0.49	0.11%
COc1ccc2nc(-c3ccc(N)cc3)sc2c1	1.9	7 nM	0.32%	3.8	0.084%
CN(C)c1ccc(-c2nc3ccc(C#N)cc3s2)cc1	3.2	11 nM	0.24%	2.5	0.097%
CN(C)c1ccc(-c2nc3ccccc3s2)cc1	3.4	4 nM	0.19%	2.5	0.078%
Cc1ccc2nc(-c3ccc(N)cc3)sc2c1	2.4	9.5 nM	–	–	–
CNc1ccc(-c2nc3ccccc3s2)cc1	2.7	–	0.43%	–	0.057%
CNc1ccc(-c2nc3ccc(O)cc3s2)cc1 [PITTSBURGH COMPOUND B UNLABELLED]	–	–	0.21%	–	0.018%

Further compounds by falling Ki [5], results first:

chromatographic logD [3]	Ki [5]	SMILES	ID [1]	Ratio [2]	ID [4]
1.8	64 nM	N#Cc1ccc2nc(-c3ccc(N)cc3)sc2c1	–	–	–
–	46 nM	Nc1ccc(-c2nc3ccc(O)cc3s2)cc1	–	–	–
2	37 nM	Nc1ccc(-c2nc3ccccc3s2)cc1	–	–	–
2.5	8.6 nM	CNc1ccc(-c2nc3ccc(C#N)cc3s2)cc1	0.32%	5	0.063%
2.9	7.2 nM	Nc1ccc(-c2nc3ccc(Br)cc3s2)cc1	–	–	–
2.6	4.9 nM	CNc1ccc(-c2nc3ccc(OC)cc3s2)cc1	0.33%	3.2	0.1%
2	4.4 nM	CN(C)c1ccc(-c2nc3ccc(O)cc3s2)cc1	0.32%	3	0.1%
3.3	1.9 nM	COc1ccc2nc(-c3ccc(N(C)C)cc3)sc2c1	0.16%	1.1	0.14%
3.6	1.7 nM	CNc1ccc(-c2nc3ccc(Br)cc3s2)cc1	0.12%	1	0.12%
